ChEMBL document CHEMBL1955865, “Synthesis of novel spirooxindole derivatives by one pot multicomponent reaction and their antimicrobial activity” (2012)
≈ marks a conversion by molar mass, not a printed value. Calls of active or inactive are those of the source. The rule behind the calls is not given here.

Columns and labels:
[1] = Antifungal activity against Malassezia pachydermatis after 48 to 72 hrs by twofold serial dilution method; assay type: functional
Procedure, shortened: (§1)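 Broth two-fold serial dilution, 1000 to 15.62 µg/ml, with compound dissolved in 2% DMSO, in 96-well plates. Filamentous fungal spores came from 10-day SDA slants at 28 °C, and yeast from SDB grown 48 h at 28 °C. Incubation was 48-72 h at 28 °C. MIC was the lowest concentration with no visible fungal growth.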

[2] = system: Candida albicans; assay: Antifungal activity against Candida albicans MTCC 227 after 48 to 72 hrs by twofold serial dilution method; assay type: functional; procedure, shortened: as §1
[3] = system: Botrytis cinerea; assay: Antifungal activity against Botrytis cinerea after 48 to 72 hrs by twofold serial dilution method; assay type: functional; procedure, shortened: as §1
[4] = system: Klebsiella pneumoniae; assay: Antibacterial activity against Klebsiella pneumoniae MTCC 109 after 24 hrs by twofold serial dilution method; assay type: functional; settings: MTCC 109, 24 h
Procedure, shortened: (§2)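 Bacteria grown in Mueller Hinton broth for 24 h at 37 °C and diluted to about 10^4 CFU/ml. Compound in 2% DMSO was serially diluted two-fold (1000 to 15.62 µg/ml) in medium in 96-well plates and inoculated. Plates were incubated 24 h at 37 °C. 5 µl of broth was spotted onto MHA, and MIC was taken as the lowest concentration with no visible growth on agar.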

[5] = system: Salmonella typhimurium; assay: Antibacterial activity against Salmonella Typhimurium MTCC 1251 at 1000 ug/disc after 24 hrs by disc diffusion assay; assay type: functional, Salmonella enterica subsp. enterica serovar Typhimurium; settings: Salmonella enterica, MTCC 1251, 24 h; read-out: IZ
Procedure, shortened: (§3)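 Disc diffusion on Mueller Hinton agar. Cultures (about 10^4 CFU/ml) were swabbed on and dried 10 min. Discs loaded at 1000 µg/disc were left 30 min at room temperature for diffusion, with a solvent negative control. Plates were incubated 24 h at 37 °C. Inhibition zones were measured in mm, and the experiment was done twice.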

[6] = system: Candida albicans; assay: Antifungal activity against Candida albicans MTCC 227 at 1000 ug/disc after 48 hrs by disc diffusion assay; assay type: functional; settings: MTCC 227, 48 h, read-out: IZ
Procedure, shortened: (§4)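 Fungal disc diffusion with inoculum from SDA spores (filamentous) or SDB culture (yeast). Test cultures were swabbed on agar, and discs at 1000 µg/disc were left 30 min at room temperature, with a solvent negative control. Plates were incubated 48 h at 27 °C. Zone of inhibition was measured in mm, and the experiment was repeated twice.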

[7] = Antifungal activity against Malassezia pachydermatis at 1000 ug/disc after 48 hrs by disc diffusion assay; assay type: functional; procedure, shortened: as §4
[8] = system: Staphylococcus aureus; assay: Antibacterial activity against methicillin-resistant Staphylococcus aureus after 24 hrs by twofold serial dilution method; assay type: functional
Procedure, shortened: (§5)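 Broth microdilution in MHB following the standard bacterial reference method. Compound was dissolved in DMSO (2%) and serially diluted two-fold from 1000 to 15.62 µg/ml in 96-well plates, with an inoculum of about 10^4 CFU/ml. Streptomycin and ciprofloxacin were positive controls. After 24 h at 37 °C, 5 µl of broth was subcultured on MHA. MIC was the lowest concentration without visible growth on agar.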

[9] = system: Staphylococcus aureus; assay: Antibacterial activity against Staphylococcus aureus MTCC 96 at 1000 ug/disc after 24 hrs by disc diffusion assay; assay type: functional; settings: MTCC 96, 24 h, read-out: IZ; procedure, shortened: as §3
[10] = system: Micrococcus luteus; assay: Antibacterial activity against Micrococcus luteus at 1000 ug/disc after 24 hrs by disc diffusion assay; assay type: functional; settings: read-out: IZ; procedure, shortened: as §3
[11] = system: Botrytis cinerea; assay: Antifungal activity against Botrytis cinerea at 1000 ug/disc after 48 hrs by disc diffusion assay; assay type: functional; settings: for zone of inhibition at 1000 µg/disc: read-out: IZ; procedure, shortened: as §4
[12] = system: Klebsiella pneumoniae; assay: Antibacterial activity against Klebsiella pneumoniae MTCC 109 at 1000 ug/disc after 24 hrs by disc diffusion assay; assay type: functional; settings: MTCC 109, 24 h, read-out: IZ; procedure, shortened: as §3
[13] = system: Staphylococcus aureus; assay: Antibacterial activity against Staphylococcus aureus MTCC 96 after 24 hrs by twofold serial dilution method; assay type: functional; settings: MTCC 96, 24 h; procedure, shortened: as §2
[14] = system: Salmonella enterica subsp. enterica serovar Paratyphi B; assay: Antibacterial activity against Salmonella paratyphi B at 1000 ug/disc after 24 hrs by disc diffusion assay; assay type: functional; settings: read-out: IZ
Procedure, shortened: (§6)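 Disc diffusion on Mueller Hinton agar. Bacteria were grown 24 h at 37 °C in MHB and diluted to about 10^4 CFU/ml, swabbed onto plates and dried 10 min. Discs were loaded at 1000 μg/disc and held 30 min at room temperature for diffusion. Solvent served as negative control. After 24 h at 37 °C, inhibition zones were read in mm; run twice.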

[15] = system: Proteus vulgaris; assay: Antibacterial activity against Proteus vulgaris MTCC 1771 at 1000 ug/disc after 24 hrs by disc diffusion assay; assay type: functional; settings: MTCC 1771, 24 h, read-out: IZ; procedure, shortened: as §3
[16] = system: Micrococcus luteus; assay: Antibacterial activity against Micrococcus luteus after 24 hrs by twofold serial dilution method; assay type: functional; procedure, shortened: as §2
[17] = system: Proteus vulgaris; assay: Antibacterial activity against Proteus vulgaris MTCC 1771 after 24 hrs by twofold serial dilution method; assay type: functional; settings: MTCC 1771, 24 h; procedure, shortened: as §2
[18] = system: Klebsiella aerogenes; assay: Antibacterial activity against Enterobacter aerogenes MTCC 111 after 24 hrs by twofold serial dilution method; assay type: functional; settings: MTCC 111, 24 h; procedure, shortened: as §2
[19] = system: Staphylococcus aureus; assay: Antibacterial activity against methicillin-resistant Staphylococcus aureus at 1000 ug/disc after 24 hrs by disc diffusion assay; assay type: functional; settings: read-out: IZ; procedure, shortened: as §6
[20] = system: Salmonella typhimurium; assay: Antibacterial activity against Salmonella Typhimurium MTCC 1251 after 24 hrs by two-fold serial dilution method; assay type: functional, Salmonella enterica subsp. enterica serovar Typhimurium; settings: Salmonella enterica, MTCC 1251, 24 h; procedure, shortened: as §2
[21] = system: Klebsiella aerogenes; assay: Antibacterial activity against Enterobacter aerogenes MTCC 111 at 1000 ug/disc after 24 hrs by disc diffusion assay; assay type: functional; settings: MTCC 111, 24 h, read-out: IZ; procedure, shortened: as §3
[22] = system: Salmonella enterica subsp. enterica serovar Paratyphi B; assay: Antibacterial activity against Salmonella paratyphi B after 24 hrs by twofold serial dilution method; assay type: functional; procedure, shortened: as §5

| SMILES | MIC [1] | MIC [2] | MIC [3] | MIC [4] | zone of inhibition at 1000 µg/disc [5] | zone of inhibition at 1000 µg/disc [6] | inhibition zone (IZ) [7] | MIC [8] | zone of inhibition at 1000 µg/disc [9] | zone of inhibition at 1000 µg/disc [10] | zone of inhibition at 1000 µg/disc [11] | zone of inhibition at 1000 µg/disc [12] | MIC [13] | zone of inhibition at 1000 µg/disc [14] | zone of inhibition at 1000 µg/disc [15] | MIC [16] | MIC [17] | MIC [18] | zone of inhibition at 1000 µg/disc [19] | MIC [20] | also measured |
| --- | --- | --- | --- | --- | --- | --- | --- | --- | --- | --- | --- | --- | --- | --- | --- | --- | --- | --- | --- | --- | --- |
| OC(Cn1cncn1)(Cn1cncn1)c1ccc(F)cc1F [FLUCONAZOLE] | 12.5 µg/mL (≈ 40.8 µM) | > 100 µg/mL | inactive |  |  |  |  |  |  |  |  |  |  |  |  |  |  |  |  |  |  |
| CN1CC2=C(C(=O)c3ccccc3C2=O)C12C(=O)Nc1ccc(Br)cc12 (stereo unspecified) | 500 µg/mL (≈ 1220 µM) | 500 µg/mL (≈ 1220 µM) | 250 µg/mL (≈ 611 µM) | 500 µg/mL (≈ 1220 µM) | 19 mm | 10 mm | 10 mm | 250 µg/mL (≈ 611 µM) | 20 mm | 17 mm | 11 mm | 10 mm | 15.6 µg/mL (≈ 38.2 µM) | 8 mm | 12 mm | 62.5 µg/mL (≈ 153 µM) | 125 µg/mL (≈ 305 µM) | 62.5 µg/mL (≈ 153 µM) | 12 mm | 31.2 µg/mL (≈ 76.4 µM) | zone of inhibition at 1000 µg/disc [21]: 16 mm; MIC [22]: 500 µg/mL (≈ 1220 µM) |
| CN1CC2=C(C(=O)c3ccccc3C2=O)C12C(=O)Nc1ccc(I)cc12 (stereo unspecified) | 125 µg/mL (≈ 274 µM) | 250 µg/mL (≈ 548 µM) | 250 µg/mL (≈ 548 µM) | 250 µg/mL (≈ 548 µM) | 14 mm | 11 mm | 14 mm | 500 µg/mL (≈ 1100 µM) | 16 mm | 15 mm | 12 mm | 11 mm | 62.5 µg/mL (≈ 137 µM) | 7 mm | 10 mm | 15.6 µg/mL (≈ 34.2 µM) | 500 µg/mL (≈ 1100 µM) | 250 µg/mL (≈ 548 µM) | 8 mm | 125 µg/mL (≈ 274 µM) | zone of inhibition at 1000 µg/disc [21]: 12 mm; MIC [22]: 500 µg/mL (≈ 1100 µM) |
| CCN1C(=O)C2(C3=C(CN2C)C(=O)c2ccccc2C3=O)c2ccccc21 (stereo unspecified) | 250 µg/mL (≈ 698 µM) | 500 µg/mL (≈ 1400 µM) | 500 µg/mL (≈ 1400 µM) | 250 µg/mL (≈ 698 µM) | 19 mm | 10 mm | 11 mm | 250 µg/mL (≈ 698 µM) | 22 mm | 18 mm | 8 mm | 12 mm | 15.6 µg/mL (≈ 43.6 µM) | 10 mm | 15 mm | 31.2 µg/mL (≈ 87.2 µM) | 62.5 µg/mL (≈ 174 µM) | 250 µg/mL (≈ 698 µM) | 13 mm | 31.2 µg/mL (≈ 87.2 µM) | zone of inhibition at 1000 µg/disc [21]: 12 mm; MIC [22]: 500 µg/mL (≈ 1400 µM) |
| Cc1ccc2c(c1)C1(C(=O)N2)C2=C(CN1C)C(=O)c1ccccc1C2=O (stereo unspecified) | 125 µg/mL (≈ 363 µM) | 250 µg/mL (≈ 726 µM) | 250 µg/mL (≈ 726 µM) | 62.5 µg/mL (≈ 181 µM) | 12 mm | 8 mm | 12 mm | 125 µg/mL (≈ 363 µM) | 15 mm | 13 mm | 9 mm | 13 mm | 31.2 µg/mL (≈ 90.7 µM) | 11 mm | 9 mm | 62.5 µg/mL (≈ 181 µM) | 250 µg/mL (≈ 726 µM) | 125 µg/mL (≈ 363 µM) | 12 mm | 250 µg/mL (≈ 726 µM) | zone of inhibition at 1000 µg/disc [21]: 13 mm; MIC [22]: 125 µg/mL (≈ 363 µM) |
| CC(=O)N1CCN(c2ccc(OCC3COC(Cn4ccnc4)(c4ccc(Cl)cc4Cl)O3)cc2)CC1 (stereo unspecified) [KETOCONAZOLE] | 15 µg/mL (≈ 28.2 µM) | 25 µg/mL (≈ 47 µM) | 25 µg/mL (≈ 47 µM) |  |  | 22 mm | 28 mm |  |  |  |  |  |  |  |  |  |  |  |  |  | inhibition zone (IZ) [11]: inactive |
| CN1C(=O)C2(C3=C(CN2C)C(=O)c2ccccc2C3=O)c2ccccc21 (stereo unspecified) | 125 µg/mL (≈ 363 µM) | 250 µg/mL (≈ 726 µM) | 250 µg/mL (≈ 726 µM) | 31.2 µg/mL (≈ 90.7 µM) | 14 mm | 9 mm | 11 mm | 250 µg/mL (≈ 726 µM) | 13 mm | 12 mm | 8 mm | 18 mm | 62.5 µg/mL (≈ 181 µM) | 11 mm | 10 mm | 125 µg/mL (≈ 363 µM) | 125 µg/mL (≈ 363 µM) | 125 µg/mL (≈ 363 µM) | 10 mm | 125 µg/mL (≈ 363 µM) | zone of inhibition at 1000 µg/disc [21]: 10 mm; MIC [22]: 250 µg/mL (≈ 726 µM) |
| C#CCN1C(=O)C2(C3=C(CN2C)C(=O)c2ccccc2C3=O)c2ccccc21 (stereo unspecified) | 250 µg/mL (≈ 679 µM) | 250 µg/mL (≈ 679 µM) | 250 µg/mL (≈ 679 µM) | 250 µg/mL (≈ 679 µM) | 15 mm | 10 mm | 10 mm | 125 µg/mL (≈ 339 µM) | 13 mm | 12 mm | 10 mm | 11 mm | 125 µg/mL (≈ 339 µM) | 10 mm | 9 mm | 125 µg/mL (≈ 339 µM) | 500 µg/mL (≈ 1360 µM) | 250 µg/mL (≈ 679 µM) | 10 mm | 62.5 µg/mL (≈ 170 µM) | zone of inhibition at 1000 µg/disc [21]: 11 mm; MIC [22]: 250 µg/mL (≈ 679 µM) |
